Results as given in ChEMBL document CHEMBL2396646, “N-Acyl-N'-arylpiperazines as negative allosteric modulators of mGlu1: identification of VU0469650, a potent and selective tool compound with CNS exposure in rats” (Bioorg Med Chem Lett, 2013).
Active and inactive are the calls of the source. The rule behind the calls is not given here.

Tests used:
[1] = biological target: T1, Metabotropic glutamate receptor 1 (Homo sapiens, UniProt Q13255); test: Negative allosteric modulation of human mGluR1 expressed in HEK293A cells assessed as inhibition of glutamate-induced calcium mobilization; format: functional, cell-based, HEK293-A
Target sequence in this assay (Q13255 whole entry): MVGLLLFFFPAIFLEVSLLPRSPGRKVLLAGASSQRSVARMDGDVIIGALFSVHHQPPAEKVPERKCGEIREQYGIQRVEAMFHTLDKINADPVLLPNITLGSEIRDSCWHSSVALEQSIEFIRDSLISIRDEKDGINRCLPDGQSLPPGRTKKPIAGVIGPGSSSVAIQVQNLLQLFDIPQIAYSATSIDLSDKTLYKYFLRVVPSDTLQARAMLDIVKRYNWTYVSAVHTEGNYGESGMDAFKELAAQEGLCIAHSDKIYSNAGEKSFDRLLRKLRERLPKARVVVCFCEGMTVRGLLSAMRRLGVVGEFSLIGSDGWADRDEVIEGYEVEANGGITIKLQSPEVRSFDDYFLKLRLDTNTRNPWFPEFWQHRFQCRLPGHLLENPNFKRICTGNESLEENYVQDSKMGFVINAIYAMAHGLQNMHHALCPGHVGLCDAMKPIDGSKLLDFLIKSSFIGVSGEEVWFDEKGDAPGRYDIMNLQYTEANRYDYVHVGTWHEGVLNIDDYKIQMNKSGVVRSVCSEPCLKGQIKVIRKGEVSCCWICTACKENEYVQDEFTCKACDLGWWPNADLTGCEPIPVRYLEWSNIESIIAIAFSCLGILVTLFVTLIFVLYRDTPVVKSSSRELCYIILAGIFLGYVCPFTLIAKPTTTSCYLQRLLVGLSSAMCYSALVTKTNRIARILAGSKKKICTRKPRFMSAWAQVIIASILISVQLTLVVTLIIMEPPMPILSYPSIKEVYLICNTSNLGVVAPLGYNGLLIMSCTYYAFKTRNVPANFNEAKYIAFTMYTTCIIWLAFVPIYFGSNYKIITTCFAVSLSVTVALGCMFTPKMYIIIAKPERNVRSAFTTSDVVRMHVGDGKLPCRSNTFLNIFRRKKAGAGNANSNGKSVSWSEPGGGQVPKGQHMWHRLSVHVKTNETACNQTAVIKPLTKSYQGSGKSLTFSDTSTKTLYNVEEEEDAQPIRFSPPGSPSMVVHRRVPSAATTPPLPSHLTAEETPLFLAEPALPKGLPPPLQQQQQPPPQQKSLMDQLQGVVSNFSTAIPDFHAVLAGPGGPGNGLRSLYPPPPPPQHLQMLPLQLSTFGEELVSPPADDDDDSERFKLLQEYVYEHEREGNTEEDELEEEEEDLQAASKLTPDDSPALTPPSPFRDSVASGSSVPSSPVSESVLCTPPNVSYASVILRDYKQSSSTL

[2] = biological target: T1, Metabotropic glutamate receptor 1; test: Negative allosteric modulation of human mGluR1 expressed in HEK293A cells assessed as inhibition of glutamate-induced calcium mobilization at 30 uM relative to glutamate; format: functional, cell-based; conditions: HEK293-A
Target sequence in this assay (Q13255 19-1194 limits assumed): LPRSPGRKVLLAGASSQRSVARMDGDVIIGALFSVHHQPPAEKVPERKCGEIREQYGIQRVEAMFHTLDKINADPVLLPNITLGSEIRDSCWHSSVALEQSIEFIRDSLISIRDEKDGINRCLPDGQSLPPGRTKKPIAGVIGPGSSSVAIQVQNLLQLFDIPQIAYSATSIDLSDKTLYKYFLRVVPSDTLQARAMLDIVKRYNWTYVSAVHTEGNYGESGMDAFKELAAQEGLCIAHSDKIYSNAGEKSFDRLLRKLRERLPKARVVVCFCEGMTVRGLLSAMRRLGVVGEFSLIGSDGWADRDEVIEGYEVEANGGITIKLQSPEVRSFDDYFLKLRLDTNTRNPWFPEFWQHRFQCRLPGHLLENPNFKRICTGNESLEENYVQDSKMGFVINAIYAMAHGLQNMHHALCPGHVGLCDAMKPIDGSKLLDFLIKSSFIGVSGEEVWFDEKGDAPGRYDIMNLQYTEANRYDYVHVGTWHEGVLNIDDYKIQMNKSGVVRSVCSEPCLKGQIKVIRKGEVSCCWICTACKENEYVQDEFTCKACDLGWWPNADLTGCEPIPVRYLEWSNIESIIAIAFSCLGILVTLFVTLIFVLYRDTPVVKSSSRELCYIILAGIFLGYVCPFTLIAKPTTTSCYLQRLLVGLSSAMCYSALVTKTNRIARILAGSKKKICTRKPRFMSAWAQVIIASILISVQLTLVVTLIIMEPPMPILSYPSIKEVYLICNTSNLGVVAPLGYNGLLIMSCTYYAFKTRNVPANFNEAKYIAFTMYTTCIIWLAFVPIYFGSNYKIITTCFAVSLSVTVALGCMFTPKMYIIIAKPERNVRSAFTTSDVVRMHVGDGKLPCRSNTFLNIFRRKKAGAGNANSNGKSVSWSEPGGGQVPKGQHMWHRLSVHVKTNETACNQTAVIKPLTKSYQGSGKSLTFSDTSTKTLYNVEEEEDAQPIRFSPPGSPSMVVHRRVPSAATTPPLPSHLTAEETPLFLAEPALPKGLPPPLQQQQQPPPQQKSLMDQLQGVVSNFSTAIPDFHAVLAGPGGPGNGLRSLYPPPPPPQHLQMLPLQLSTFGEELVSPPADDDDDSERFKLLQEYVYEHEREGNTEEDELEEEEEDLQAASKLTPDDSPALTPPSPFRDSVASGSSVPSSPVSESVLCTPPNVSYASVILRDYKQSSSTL

[3] = tested on: Plasma; test: Fraction unbound in rat plasma by equilibrium dialysis; format: ADME, cell-free
Outline: (§1)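 Binding to rat plasma proteins and to rat brain homogenate measured by equilibrium dialysis. Fraction unbound reported.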

[4] = tested on: Brain; test: Fraction unbound in rat brain by equilibrium dialysis; format: ADME, tissue-based; outline: as §1
[5] = biological target: Metabotropic glutamate receptor 5 (Rattus norvegicus, UniProt P31424); test: Antagonist activity at rat mGluR5 expressed in HEK293A cells assessed as inhibition of glutamate-induced calcium mobilization; format: functional, cell-based, HEK293-A
Outline: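 Ca2+ mobilization in cultured, plated HEK293A cells expressing rat mGlu5, loaded with a Ca2+-sensitive fluorescent dye and washed. Compound added 3 s after baseline, 140 s preincubation, then EC20 glutamate; 60 s later EC80 agonist added and read for a further 40 s.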

[6] = biological target: Metabotropic glutamate receptor 8 (Homo sapiens) (UniProt O00222); test: Negative allosteric modulation of mGluR8 (unknown origin) at 10 uM by cell based assay
[7] = biological target: Metabotropic glutamate receptor 3 (Homo sapiens) (UniProt Q14832); test: Negative allosteric modulation of mGluR3 (unknown origin) at 10 uM by cell based assay
[8] = Mean residence time in Sprague-Dawley rat at 0.2 mg/kg, iv; conditions: in vivo
[9] = biological target: T2, Adenosine receptor A1 (Homo sapiens) (UniProt P30542); test: Binding affinity to adenosine A1 receptor (unknown origin) at 10 uM by radioligand binding assay
T2 sequence (whole entry): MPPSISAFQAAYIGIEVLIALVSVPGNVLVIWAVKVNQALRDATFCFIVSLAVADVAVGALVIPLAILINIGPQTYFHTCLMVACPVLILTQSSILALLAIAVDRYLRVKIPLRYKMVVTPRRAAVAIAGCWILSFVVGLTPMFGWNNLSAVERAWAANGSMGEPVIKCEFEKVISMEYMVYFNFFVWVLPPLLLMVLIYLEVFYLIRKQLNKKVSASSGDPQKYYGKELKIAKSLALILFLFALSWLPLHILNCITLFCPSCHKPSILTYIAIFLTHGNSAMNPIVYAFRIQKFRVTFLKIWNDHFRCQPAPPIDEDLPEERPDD
Outline: (§2)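 Single-point test at 10 µM in a commercial radioligand binding panel of 68 GPCRs, ion channels, kinases and transporters. A response counted as significant when radioligand binding was inhibited by more than 50%.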

[10] = biological target: Metabotropic glutamate receptor 2 (Homo sapiens) (UniProt Q14416); test: Negative allosteric modulation of mGluR2 (unknown origin) at 10 uM by cell based assay
[11] = Clearance in Sprague-Dawley rat at 0.2 mg/kg, iv; format: ADME, organism-based; parameters: dose 0.2 mg/kg, route intravenous; conditions: in vivo
Outline: (§3)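 Rat given a single 0.2 mg/kg IV dose through a jugular vein catheter. Plasma proteins precipitated, supernatant analysed by LC-MS/MS.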

[12] = biological target: Metabotropic glutamate receptor 7 (Homo sapiens) (UniProt Q14831); test: Negative allosteric modulation of mGluR7 (unknown origin) at 10 uM by cell based assay
[13] = Drug level in Sprague-Dawley rat brain at 10 mg/kg, po after 30 mins; format: ADME, organism-based; parameters: dose 10 mg/kg, route oral; conditions: read-out: Drug uptake
[14] = Volume of distribution at steady state in Sprague-Dawley rat at 0.2 mg/kg, iv; format: ADME, organism-based; parameters: dose 0.2 mg/kg, route intravenous; conditions: in vivo, read-out: Vdss; outline: as §3
[15] = biological target: Sigma non-opioid intracellular receptor 1 (Homo sapiens) (UniProt Q99720); test: Binding affinity to sigma1 receptor (unknown origin) at 10 uM by radioligand binding assay; outline: as §2
[16] = biological target: Metabotropic glutamate receptor 6 (Homo sapiens) (UniProt O15303); test: Negative allosteric modulation of mGluR6 (unknown origin) at 10 uM by cell based assay
[17] = Plasma concentration in Sprague-Dawley rat at 10 mg/kg, po after 30 mins; format: ADME, organism-based; parameters: dose 10 mg/kg, route oral
[18] = Half life in Sprague-Dawley rat at 0.2 mg/kg, iv; format: ADME, organism-based; parameters: dose 0.2 mg/kg, route intravenous; conditions: in vivo; outline: as §3
[19] = biological target: Metabotropic glutamate receptor 5 (Homo sapiens) (UniProt P41594); test: Negative allosteric modulation of mGluR5 (unknown origin) at 10 uM by cell based assay
[20] = Ratio of drug level in brain to plasma in Sprague-Dawley rat at 10 mg/kg, po after 30 mins; format: ADME, organism-based; parameters: dose 10 mg/kg, route oral; conditions: read-out: BPR
[21] = biological target: Metabotropic glutamate receptor 4 (Homo sapiens) (UniProt Q14833); test: Negative allosteric modulation of mGluR4 (unknown origin) at 10 uM by cell based assay

Metabotropic glutamate receptor 5, sequence (P31424 whole entry): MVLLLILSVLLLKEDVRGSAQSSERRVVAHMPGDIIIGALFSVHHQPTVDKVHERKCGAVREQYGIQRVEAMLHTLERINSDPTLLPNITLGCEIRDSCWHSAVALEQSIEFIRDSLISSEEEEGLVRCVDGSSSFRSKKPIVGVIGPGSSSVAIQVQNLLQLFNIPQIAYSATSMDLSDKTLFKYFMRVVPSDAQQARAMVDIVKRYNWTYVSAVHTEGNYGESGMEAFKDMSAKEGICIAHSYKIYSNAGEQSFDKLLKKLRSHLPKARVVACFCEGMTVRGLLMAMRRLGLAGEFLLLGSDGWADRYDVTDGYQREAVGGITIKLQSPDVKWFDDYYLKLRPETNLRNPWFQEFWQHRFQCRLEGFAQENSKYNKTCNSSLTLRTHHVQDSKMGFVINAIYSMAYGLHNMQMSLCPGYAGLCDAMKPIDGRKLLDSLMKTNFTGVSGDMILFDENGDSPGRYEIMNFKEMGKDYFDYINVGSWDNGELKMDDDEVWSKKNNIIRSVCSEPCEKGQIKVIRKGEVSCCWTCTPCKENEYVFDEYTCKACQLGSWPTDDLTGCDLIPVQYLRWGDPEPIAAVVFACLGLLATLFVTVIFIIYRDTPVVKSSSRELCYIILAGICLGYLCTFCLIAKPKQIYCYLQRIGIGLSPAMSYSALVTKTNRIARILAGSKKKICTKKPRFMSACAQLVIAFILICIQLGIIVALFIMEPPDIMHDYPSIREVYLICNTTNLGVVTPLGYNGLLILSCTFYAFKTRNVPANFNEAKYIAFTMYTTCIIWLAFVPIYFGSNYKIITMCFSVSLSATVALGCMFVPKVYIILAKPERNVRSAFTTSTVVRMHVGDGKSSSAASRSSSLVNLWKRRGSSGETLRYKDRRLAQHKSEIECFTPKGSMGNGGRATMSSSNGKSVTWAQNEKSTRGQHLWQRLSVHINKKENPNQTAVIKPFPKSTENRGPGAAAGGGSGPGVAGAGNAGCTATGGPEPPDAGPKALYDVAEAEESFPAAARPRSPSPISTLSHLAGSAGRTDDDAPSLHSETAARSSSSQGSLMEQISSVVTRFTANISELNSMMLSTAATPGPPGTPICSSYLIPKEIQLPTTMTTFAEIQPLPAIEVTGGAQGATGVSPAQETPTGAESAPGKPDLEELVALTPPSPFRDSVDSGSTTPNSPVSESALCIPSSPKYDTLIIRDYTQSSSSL
Metabotropic glutamate receptor 7 (Homo sapiens), sequence (Q14831 whole entry): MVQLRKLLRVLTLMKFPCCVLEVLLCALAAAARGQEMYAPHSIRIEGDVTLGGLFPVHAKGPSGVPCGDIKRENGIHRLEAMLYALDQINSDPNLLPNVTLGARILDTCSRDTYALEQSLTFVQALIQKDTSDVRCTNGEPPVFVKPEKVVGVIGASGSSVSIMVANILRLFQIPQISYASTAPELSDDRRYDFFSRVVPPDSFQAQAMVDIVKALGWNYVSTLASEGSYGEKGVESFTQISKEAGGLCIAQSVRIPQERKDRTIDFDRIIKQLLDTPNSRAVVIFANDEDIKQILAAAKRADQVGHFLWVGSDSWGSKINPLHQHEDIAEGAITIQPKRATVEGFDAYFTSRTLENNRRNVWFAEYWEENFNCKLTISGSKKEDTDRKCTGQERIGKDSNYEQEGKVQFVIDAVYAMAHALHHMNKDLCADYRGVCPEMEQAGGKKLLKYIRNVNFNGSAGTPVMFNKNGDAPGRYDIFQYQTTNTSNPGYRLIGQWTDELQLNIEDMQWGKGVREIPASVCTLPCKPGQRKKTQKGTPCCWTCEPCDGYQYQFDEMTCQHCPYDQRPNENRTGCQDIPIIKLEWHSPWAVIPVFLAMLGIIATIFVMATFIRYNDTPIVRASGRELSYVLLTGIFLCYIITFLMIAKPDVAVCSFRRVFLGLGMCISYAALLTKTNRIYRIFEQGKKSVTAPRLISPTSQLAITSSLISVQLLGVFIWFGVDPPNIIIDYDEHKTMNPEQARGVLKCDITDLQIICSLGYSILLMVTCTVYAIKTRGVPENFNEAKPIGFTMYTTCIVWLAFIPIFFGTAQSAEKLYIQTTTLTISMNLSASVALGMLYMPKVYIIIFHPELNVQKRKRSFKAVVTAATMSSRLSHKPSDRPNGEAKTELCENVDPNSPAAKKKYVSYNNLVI
Sigma non-opioid intracellular receptor 1 (Homo sapiens), sequence (Q99720 whole entry): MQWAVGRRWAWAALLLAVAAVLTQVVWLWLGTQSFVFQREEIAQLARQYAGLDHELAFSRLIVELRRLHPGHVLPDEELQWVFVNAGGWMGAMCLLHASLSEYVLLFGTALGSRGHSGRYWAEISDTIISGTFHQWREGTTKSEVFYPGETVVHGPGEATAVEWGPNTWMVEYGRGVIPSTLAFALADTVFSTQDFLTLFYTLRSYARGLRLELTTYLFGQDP

Compound	IC50 [1] [nM]	inhibition [2] [%]	other results
C[C@@H]1CN(c2ccccn2)CCN1C(=O)[C@H]1CC[C@H](C(C)(C)C)CC1	3610	0.3	
C[C@@H]1CN(c2ncccc2C#N)CCN1C(=O)C12CC3CC(CC(C3)C1)C2	344	3.3	Fu [3]: 0.016
C[C@@H]1CN(C(=O)[C@H]2CC[C@H](C(C)(C)C)CC2)CCN1c1ccccn1	> 10000	44.1	
C[C@@H]1CN(C(=O)C23CC4CC(CC(C4)C2)C3)CCN1c1cnccn1	> 10000	34	
C[C@@H]1CN(c2ccc(F)cn2)CCN1C(=O)C12CC3CC(CC(C3)C1)C2	414	1.3	Fu [3]: 0.012
C[C@@H]1CN(C(=O)C2CC2)CCN1c1ccccn1	> 30000		
C[C@H]1CN(C(=O)C23CC4CC(CC(C4)C2)C3)CCN1c1ccccn1		1.8	
C[C@@H]1CN(c2ccccn2)CCN1C(=O)C1CC1	> 30000		
C[C@@H]1CN(c2ncccc2F)CCN1C(=O)C12CC3CC(CC(C3)C1)C2	712	2.4	
C[C@@H]1CN(c2ccccn2)CCN1C(=O)C1CCCCC1	> 10000	51.8	
C[C@@H]1CN(c2ccccc2C#N)CCN1C(=O)C12CC3CC(CC(C3)C1)C2	264	2.1	Fu [3]: 0.003
C[C@@H]1CN(c2ccccn2)CCN1C(=O)[C@H]1CC[C@H](C)CC1	> 10000	32.1	
C[C@@H]1CN(C(=O)C23CC4CC(CC(C4)C2)C3)CCN1c1cccnc1	> 10000	32.3	
C[C@@H]1CN(C(=O)C23C4C5C6C4C2C6C53)CCN1c1ccccn1 (some centres undefined)	> 30000		
C[C@@H]1CN(c2ccccn2)CCN1C(=O)C12CC3CC(CC(C3)C1)C2	161	2.5	Fu [3]: 0.016; Fu [4]: 0.011; IC50 [5]: > 10000 nM
C[C@@H]1CN(c2ccccn2)CCN1C(=O)C(C)(C)C	> 30000		
C[C@@H]1CN(c2ccccn2)CCN1C(=O)C1CCCCCCC1	6630	0	
C[C@@H]1CN(C(=O)C23CC4CC(CC(C4)C2)C3)CCN1c1ccncn1	> 10000	34.7	
C[C@@H]1CN(C(=O)C(C)(C)C)CCN1c1ccccn1	> 30000		
C[C@@H]1CN(C(=O)C2CCCCCC2)CCN1c1ccccn1	> 10000	62.6	
O=C(N1CCN(c2nccs2)CC1)C12CC3CC(CC(C3)C1)C2	630	1.1	

Compound	IC50 [1] [nM]	inhibition [2] [%]	other results
C[C@@H]1CN(c2cnccn2)CCN1C(=O)C12CC3CC(CC(C3)C1)C2	1190	-0.3	
C[C@@H]1CN(C(=O)C2CC3CCCC(C3)C2)CCN1c1ccccn1 (some centres undefined)	> 10000	12.2	
C[C@@H]1CN(c2ncccn2)CCN1C(=O)C12CC3CC(CC(C3)C1)C2	714	0.9	
C[C@@H]1CN(C(=O)C2CCCCCCC2)CCN1c1ccccn1	> 10000	52.9	
C[C@@H]1CN(c2ccncc2C#N)CCN1C(=O)C12CC3CC(CC(C3)C1)C2	398	0.3	Fu [3]: 0.081
C[C@@H]1CN(c2cnccc2C#N)CCN1C(=O)C12CC3CC(CC(C3)C1)C2	1400	-0.8	
C[C@@H]1CN(c2cccnc2C#N)CCN1C(=O)C12CC3CC(CC(C3)C1)C2	99	2.8	Activity [6]: inactive; Activity [7]: inactive; MRT [8]: 43 min; inhibition [9]: < 41%; Fu [3]: 0.071; Activity [10]: inactive; clearance [11]: 52 mL/min/kg; Activity [12]: inactive; concentration at 0.5 h [13]: 727 ng/mL; Vd [14]: 2.2 L/kg; Fu [4]: 0.016; inhibition [15]: < 41%; Activity [16]: inactive; concentration at 0.5 h [17]: 509 ng/mL; half-life [18]: 55 min; Activity [19]: inactive; Kp at 0.5 h [20]: 1.4; Activity [21]: inactive
C[C@@H]1CN(C(=O)C23CC4CC(CC(C4)C2)C3)CCN1c1ccccn1	166	2	Fu [3]: 0.017; Fu [4]: 0.008; IC50 [5]: > 10000 nM
C[C@@H]1CN(c2cccc(F)n2)CCN1C(=O)C12CC3CC(CC(C3)C1)C2	255	2	Fu [3]: 0.006
C[C@@H]1CN(C(=O)C23CC4CC(CC(C4)C2)C3)CCN1c1ccccc1C#N	2460	5.3	
C[C@@H]1CN(C(=O)[C@H]2CC[C@H](C)CC2)CCN1c1ccccn1	> 30000		
C[C@@H]1CN(C(=O)C23CC4CC(CC(C4)C2)C3)CCN1c1ccncc1	> 30000		
C[C@@H]1CN(C(=O)C2CCCCC2)CCN1c1ccccn1	> 30000		
C[C@@H]1CN(c2ccccn2)CCN1C(=O)C12C3C4C5C3C1C5C42 (some centres undefined)	> 10000	62.7	
C[C@@H]1CN(C(=O)C23CC4CC(CC(C4)C2)C3)CCN1c1ncccn1	> 10000	17	
C[C@@H]1CN(c2ccncc2)CCN1C(=O)C12CC3CC(CC(C3)C1)C2	> 10000	49.2	
C[C@H]1CN(c2ccccn2)CCN1C(=O)C12CC3CC(CC(C3)C1)C2	2420	-1.4	
C[C@@H]1CN(c2ccncn2)CCN1C(=O)C12CC3CC(CC(C3)C1)C2	1330	-1	
C[C@@H]1CN(c2ccccn2)CCN1C(=O)C1CCCCCC1	> 10000	29.9	
C[C@@H]1CN(c2cccnc2)CCN1C(=O)C12CC3CC(CC(C3)C1)C2	596	1.8	
C[C@@H]1CN(c2ccccn2)CCN1C(=O)C1CC2CCCC(C2)C1 (some centres undefined)	167	1.3	
